Source: article PMC11170203 (Saudi Pharmaceutical Journal : SPJ, 2024)

Experiments:
[1] = Ferric reducing antioxidant power; settings: mean ± S.D. of three measurements
Method in brief: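 FRAP reagent is acetate buffer (300 mM, pH 3.6), TPTZ (10 mM in 40 mM HCl) and FeCl3·6H2O (20 mM) at 10:1:1, prewarmed 10 min at 37 °C. The test extract reacts with the reagent for 30 min at 37 °C, and Fe(II)-TPTZ is read at 593 nm. Values come from a ferrous sulfate calibration curve, as FeSO4 equivalents per g extract. Ascorbic acid is the reference; three independent experiments, mean ± SD.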

[2] = DPPH radical scavenging assay
Method in brief: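 The test extract (6.25–400 ug/mL) is mixed 1:1 with 0.06 mM DPPH in absolute ethanol and incubated 30 min in the dark. Absorbance is read at 517 nm and corrected with a DPPH-free sample background. BHT is the standard. % inhibition = (Acontrol − Asample)/Acontrol × 100. IC50 comes from dose-response curves; three independent experiments, mean ± SD.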

[3] = target: collagenase from Clostridium histolyticum; assay: Collagenase enzyme inhibitory assay; assay type: biochemical; settings: concentration range 15.63–1000 µg/mL
Method in brief: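 Clostridium histolyticum collagenase (0.1 mg/mL) is preincubated with the test extract in tricine buffer (50 mM tricine, 10 mM CaCl2, 400 mM NaCl, pH 7.5) for 20 min at 37 °C. FALGPA substrate (1 mM solution) is added, and absorbance is read at 335 nm after 15 min. EGCG is the positive control. IC50 is taken from dose-response curves of % inhibition, with three independent experiments.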

[4] = target: porcine pancreatic elastase (Sus scrofa, UniProt P00772); assay: Elastase enzyme inhibitory assay; assay type: biochemical; settings: concentration range 15.63–1000 µg/mL
Chain of porcine pancreatic elastase (P00772 27-266): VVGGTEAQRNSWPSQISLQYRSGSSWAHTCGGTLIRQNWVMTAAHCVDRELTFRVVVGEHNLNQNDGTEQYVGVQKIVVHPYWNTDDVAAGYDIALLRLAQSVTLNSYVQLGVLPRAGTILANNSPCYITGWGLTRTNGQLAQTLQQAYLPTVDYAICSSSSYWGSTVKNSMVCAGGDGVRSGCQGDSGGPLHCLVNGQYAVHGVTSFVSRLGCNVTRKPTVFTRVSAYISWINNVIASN
Method in brief: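 Porcine pancreatic elastase and the test extract in Tris-HCl (100 mM, pH 8.0) are incubated 5 min at 37 °C. The reaction is started with succinyl-Ala-Ala-Ala-p-nitroanilide (4.4 mM solution in Tris-HCl), and absorbance is read at 410 nm. EGCG is the positive control and distilled water the negative control. IC50 is taken from dose-response curves of % inhibition, with three independent experiments.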

[5] = target: T1, hyaluronidase (Bos taurus, UniProt Q2YDK3); assay: Hyaluronidase enzyme inhibitory assay; assay type: biochemical; settings: concentration range 25–250 µg/mL
T1 sequence (Q2YDK3 36-553): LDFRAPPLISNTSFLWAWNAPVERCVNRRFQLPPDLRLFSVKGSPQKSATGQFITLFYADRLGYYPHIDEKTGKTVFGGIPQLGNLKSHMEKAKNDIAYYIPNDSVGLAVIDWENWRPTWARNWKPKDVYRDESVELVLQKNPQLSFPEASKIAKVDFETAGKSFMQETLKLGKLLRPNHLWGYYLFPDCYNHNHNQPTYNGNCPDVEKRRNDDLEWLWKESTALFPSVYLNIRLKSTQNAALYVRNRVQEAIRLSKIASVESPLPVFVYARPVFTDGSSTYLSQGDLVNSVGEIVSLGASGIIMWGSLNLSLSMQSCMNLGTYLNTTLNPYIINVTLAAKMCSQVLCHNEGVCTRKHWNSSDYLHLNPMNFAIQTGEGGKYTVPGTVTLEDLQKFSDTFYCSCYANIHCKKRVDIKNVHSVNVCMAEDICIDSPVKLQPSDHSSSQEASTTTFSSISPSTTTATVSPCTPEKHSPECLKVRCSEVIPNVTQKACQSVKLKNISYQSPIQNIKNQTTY
Method in brief: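 The test extract in 10% DMSO is incubated with hyaluronidase 10 min at 37 °C, then with CaCl2 (12.5 mM solution) for 10 min. Sodium hyaluronate is added for 40 min at 37 °C. NaOH (0.9 M) and sodium borate (0.2 M) are added and heated 3 min at 100 °C. PDMAB (67 mM) is added for 10 min at 37 °C, and absorbance is read at 585 nm. Tannic acid is the reference; IC50 comes from dose-response curves, three independent experiments.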

O=C1O[C@H]([C@@H](O)CO)C(O)=C1O [Ascorbic acid]
FRAP [1]: 4794.7 ± 5.507 µM FeSO4/g extract

Cc1cc(C(C)(C)C)c(O)c(C(C)(C)C)c1 [BHT, butylated hydroxytoluene]
DPPH (IC50) ([2]; mean ± S.D. of three measurements): 20.721 ± 0.138 µg/mL
DPPH radical scavenging IC50 ([2]; unit as printed in the results text): 20.72 ± 0.138 µg/mL

O=C(O[C@@H]1Cc2c(O)cc(O)cc2O[C@@H]1c1cc(O)c(O)c(O)c1)c1cc(O)c(O)c(O)c1 [EGCG, epigallocatechin gallate]
Collagenase inhibition IC50 [3]: 33.662 ± 0.302 µg/mL
Elastase inhibition IC50 [4]: 33.334 ± 0.299 µg/mL

tannic acid
Hyaluronidase inhibition IC50 [5]: 30.652 ± 0.626 µg/mL
